Measured values published in ChEMBL document CHEMBL4270562, “Synthesis and evaluation of the cytotoxic activity of Furanaphthoquinones tethered to 1H-1,2,3-triazoles in Caco-2, Calu-3, MDA-MB231 cells” (Eur J Med Chem, 2018).

Columns and labels:
Caco-2 [1] = test: Cytotoxicity against human Caco2 cells assessed as cell viability at 5 uM after 48 hrs by MTT assay relative to control; type: functional; conditions: Caco-2, 48 h, read-out: Activity
Summary of the method: (§1)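 Single-concentration screen at 5 μM. Cells were seeded at 32,000/well and pre-incubated 24 h at 37 °C, 5% CO2, then treated 48 h in 10% FBS DMEM or RPMI containing 0.5% DMSO. MTT (2.5 mg/mL solution, 3 h), formazan dissolved in DMSO, absorbance at 570/690 nm. Viability expressed as % of untreated cells, mean ± SD.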

[2] = Cytotoxicity against African green monkey Vero cells assessed as cell viability at 5 uM after 48 hrs by MTT assay relative to control; type: cell-based; conditions: chlorocebus sabaeus, read-out: Activity; summary of the method: as §1
MDA-MB-231 = test: Cytotoxicity against human MDA-MB-231 cells assessed as cell viability at 5 uM after 48 hrs by MTT assay relative to control; type: functional; conditions: MDA-MB-231, 48 h, read-out: Activity; summary of the method: as §1
Calu-3 = test: Cytotoxicity against human Calu3 cells assessed as cell viability at 5 uM after 48 hrs by MTT assay relative to control; type: functional; conditions: Calu-3, 48 h, read-out: Activity; summary of the method: as §1
[3] = Selectivity index, ratio of CC50 for African green monkey Vero cells to IC50 for human Caco2 cells; type: toxicity; conditions: Vero cells (CC50) and Caco2 cells (IC50)
Summary of the method: (§2)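 Cells seeded at 32,000/well, grown 24 h at 37 °C in 5% CO2, then exposed for 48 h to samples at 5 to 400 μM in 10% FBS DMEM or RPMI with 0.5% DMSO. Vehicle medium with 0.5% DMSO served as control. Viability was read by MTT reduction: MTT solution (2.5 mg/mL) in HBSS for 3 h, DMSO to dissolve formazan, absorbance at 570/690 nm. IC50 (tumour lines) and CC50 (Vero) were derived from survival relative to untreated cells, and SI was calculated from them.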

Platelet = test: Inhibition of arachidonic acid-induced platelet aggregation in human platelet rich plasma at 100 uM preincubated for 2 mins followed by arachidonic acid addition and measured after 3 hrs by turbidimetric analysis; type: cell-based
Summary of the method: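 Fresh platelet-rich plasma pre-incubated 2 min at 37 °C with sample (100 μM) before arachidonic acid stimulation. Aggregation was followed turbidimetrically in a lumi-aggregometer. DMSO 1% was the negative control and acetylsalicylic acid 100 μM the positive control.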

[4] = Cytotoxicity against African green monkey Vero cells assessed as cell viability after 48 hrs by MTT assay relative to control; type: cell-based; conditions: chlorocebus sabaeus; summary of the method: as §2
Caco-2 [5] = test: Cytotoxicity against human Caco2 cells assessed as cell viability after 48 hrs by MTT assay relative to control; type: functional, cell-based; conditions: Caco-2, 48 h; summary of the method: as §2
[6] = Effect on activated thromboplastin time in human platelet poor plasma at 100 uM after 3 hrs; type: ADME, cell-free
Summary of the method: (§3)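 Citrated platelet-poor plasma tested with sample at 100 μM, vehicle DMSO ≤1%. Clotting times (PT, aPTT) were measured on a coagulation analyzer. DMSO 1% was the negative control and rivaroxaban 100 μM the positive anticoagulant control.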

[7] = Effect on prothrombin time in human platelet poor plasma at 100 uM after 3 hrs; type: ADME, cell-free; summary of the method: as §3

SMILES | viability at 5 µM (Caco-2 [1]) [%] | viability at 48 h, 5 µM [2] [%] | viability at 5 µM (MDA-MB-231) [%] | viability at 5 µM (Calu-3) [%] | selectivity ratio [3] | Activity (Platelet) | CC50 at 48 h [4] [µM] | IC50 (Caco-2 [5]) [µM] | Activity [6] | Activity [7]
O=C1C2=C(OC(c3cn(-c4ccc(Cl)c(Cl)c4)nn3)C2)C(=O)c2ccccc21 (stereo not given) | 83.9 | 78.7 | 96.6 | 111 |  |  |  |  |  | 
O=C1C(=O)c2ccccc2C2=C1CC(c1cn(-c3ccc(Cl)cc3)nn1)O2 (stereo not given) | 46.4 | 59.3 | 46.5 | 122 |  |  |  |  |  | 
O=C1C2=C(OC(c3cn(-c4cc(Cl)ccc4Cl)nn3)C2)C(=O)c2ccccc21 (stereo not given) | 85.8 | 90.4 | 104 | 139 |  |  |  |  |  | 
O=C1C2=C(OC(c3cn(-c4ccc([N+](=O)[O-])cc4)nn3)C2)C(=O)c2ccccc21 (stereo not given) | 95.5 | 63.6 | 97.4 | 120 |  |  |  |  |  | 
O=C1C2=C(OC(c3cn(-c4ccc(Cl)cc4)nn3)C2)C(=O)c2ccccc21 (stereo not given) | 82.1 | 78.1 | 103 | 134 |  |  |  |  |  | 
O=C1C(=O)c2ccccc2C2=C1CC(c1cn(-c3ccc(Cl)c(Cl)c3)nn1)O2 (stereo not given) | 94.4 | 81 | 90.2 | 111 |  |  |  |  |  | 
Cc1ccc(-n2cc(C3CC4=C(O3)C(=O)c3ccccc3C4=O)nn2)cc1 (stereo not given) | 88 | 74 | 95.3 | 112 |  |  |  |  |  | 
O=C1C(=O)c2ccccc2C2=C1CC(c1cn(-c3ccc([N+](=O)[O-])cc3)nn1)O2 (stereo not given) | 86.9 | 88.7 | 99.2 | 133 |  |  |  |  |  | 
COc1ccc(-n2cc(C3CC4=C(O3)C(=O)c3ccccc3C4=O)nn2)cc1 (stereo not given) | 81.8 | 64.8 | 99.6 | 125 |  |  |  |  |  | 
O=C1C(=O)c2ccccc2C2=C1CC(c1cn(-c3cc(Cl)ccc3Cl)nn1)O2 (stereo not given) | 78.1 | 74.7 | 82.1 | 118 |  |  |  |  |  | 
O=C1C(=O)c2ccccc2C2=C1CC(c1cn(-c3ccccc3)nn1)O2 (stereo not given) | 23.9 | 68 | 87.7 | 110 | 6.25 | Non-Toxic | 28 | 4.48 | Non-Toxic | Non-Toxic
O=C1C2=C(OC(c3cn(-c4ccccc4)nn3)C2)C(=O)c2ccccc21 (stereo not given) | 88.3 | 76.2 | 109 | 113 |  |  |  |  |  | 
O=C1C2=C(OC(c3cn(-c4ccc(F)cc4)nn3)C2)C(=O)c2ccccc21 (stereo not given) | 77.3 | 73 | 97.9 | 104 |  |  |  |  |  | 
O=C1C(=O)c2ccccc2C2=C1CC(c1cn(-c3ccc(F)cc3)nn1)O2 (stereo not given) | 37.9 | 55.8 | 41.5 | 117 |  |  |  |  |  | 
Cc1ccc(-n2cc(C3CC4=C(O3)c3ccccc3C(=O)C4=O)nn2)cc1 (stereo not given) | 33.3 | 41.8 | 90.7 | 111 |  |  |  |  |  | 
COc1ccc(-n2cc(C3CC4=C(O3)c3ccccc3C(=O)C4=O)nn2)cc1 (stereo not given) | 23 | 34.1 | 41.1 | 113 |  |  |  |  |  | 
